# From ChEMBL document CHEMBL5724801, “EUbOPEN Chemogenomics Library - Multiplex” (2024)
# Where “and” joins values, the source holds several entries; their conditions need not be identical. Equal entries are not always repeated.
# Tests used:
# Type in all cases: toxicity, cell-based
# [1] = tested on: U2OS; experiment: Multiplex assay against U2OS; settings: human
# In short: (§1)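 Cells were classed with CellPathfinder machine-learning gating, first as Hoechst high-intensity objects or normal cells, then (normal cells) as healthy, pyknosed or fragmented nuclei, and finally (pyknosed cells) as mitotic or apoptotic. Staining of live cells at seeding used Hoechst33342, BioTracker Green Microtubule Cytoskeleton Dye, MitoTracker Red and Annexin V Alexa Fluor 680, with imaging on a CQ1 microscope at 37°C and 5% CO2 after compound addition. Tubulin, mitochondrial-mass and membrane-permeability phenotypes are per cents of healthy-nucleus cells.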
# [2] = tested on: Fibroblast; experiment: Multiplex assay against human fibroblast; in short: as §1
# [3] = tested on: HEK-293T; experiment: Multiplex assay against HEK293T; settings: human; in short: as §1
# [4] = 12 h, 1 µM, compound concentration 1 uM
# [5] = 12 h, 10 µM, compound concentration 10 uM
# [6] = 24 h, 1 µM, compound concentration 1 uM
# [7] = 24 h, 10 µM, compound concentration 10 uM
# [8] = 48 h, 1 µM, compound concentration 1 uM
# [9] = 48 h, 10 µM, compound concentration 10 uM
smiles,measurement,setting,value
CN1CCN(c2cc(-c3ccccc3)nc(N)n2)CC1,Population Apoptotic (%),[1]; [4],80% and 62%
same,Population Fragmented Nuclei (%),[1]; [4],32% and 17%
same,Population Healthy Nuclei (%),[1]; [4],61% and 76%
same,Population Hoechst High Intensity Objects (%),[1]; [4],2% and 1%
same,Population Membrane Permeable-Phenotype (%),[1]; [4],5% and 7%
same,Population Mitochondria Different-Phenotype (%),[1]; [4],2% and 5%
same,Population Mitotic Cells (%),[1]; [4],20% and 37%
same,Population Normal (%),[1]; [4],97% and 98%
same,Population Pyknosed Nuclei (%),[1]; [4],6% and 5%
same,Population Tubulin-Different-Phenotype (%),[1]; [4],2% and 11%
same,Total Cell Count,[1]; [4],235 and 141
same,Population Apoptotic (%),[1]; [5],86% and 73%
same,Population Healthy Nuclei (%),[1]; [5],63% and 80%
same,Population Hoechst High Intensity Objects (%),[1]; [5],0% and 1%
same,Population Membrane Permeable-Phenotype (%),[1]; [5],5% and 10%
same,Population Mitochondria Different-Phenotype (%),[1]; [5],3%
same,Population Mitotic Cells (%),[1]; [5],13% and 26%
same,Population Normal (%),[1]; [5],99% and 98%
same,Population Pyknosed Nuclei (%),[1]; [5],6% and 10%
same,Population Tubulin-Different-Phenotype (%),[1]; [5],3% and 7%
same,Total Cell Count,[1]; [5],252 and 139
same,Population Apoptotic (%),[1]; [6],86% and 80%
same,Population Fragmented Nuclei (%),[1]; [6],25% and 21%
same,Population Healthy Nuclei (%),[1]; [6],65% and 73%
same,Population Hoechst High Intensity Objects (%),[1]; [6],1%
same,Population Membrane Permeable-Phenotype (%),[1]; [6],7% and 6%
same,Population Mitochondria Different-Phenotype (%),[1]; [6],1%
same,Population Mitotic Cells (%),[1]; [6],13% and 20%
same,Population Normal (%),[1]; [6],98%
same,Population Pyknosed Nuclei (%),[1]; [6],8% and 5%
same,Population Tubulin-Different-Phenotype (%),[1]; [6],4% and 9%
same,Total Cell Count,[1]; [6],278 and 177
same,Population Apoptotic (%),[1]; [7],100% and 81%
same,Population Fragmented Nuclei (%),[1]; [7],23% and 12%
same,Population Healthy Nuclei (%),[1]; [7],69% and 80%
same,Population Hoechst High Intensity Objects (%),[1]; [7],1% and 2%
same,Population Membrane Permeable-Phenotype (%),[1]; [7],9% and 4%
same,Population Mitochondria Different-Phenotype (%),[1]; [7],3% and 4%
same,Population Mitotic Cells (%),[1]; [7],0% and 18%
same,Population Normal (%),[1]; [7],98% and 97%
same,Population Pyknosed Nuclei (%),[1]; [7],6%
same,Population Tubulin-Different-Phenotype (%),[1]; [7],7% and 2%
same,Total Cell Count,[1]; [7],287 and 166
same,Population Apoptotic (%),[1]; [8],83% and 69%
same,Population Fragmented Nuclei (%),[1]; [8],21% and 19%
same,Population Healthy Nuclei (%),[1]; [8],69% and 75%
same,Population Hoechst High Intensity Objects (%),[1]; [8],2% and 3%
same,Population Membrane Permeable-Phenotype (%),[1]; [8],5%
same,Population Mitochondria Different-Phenotype (%),[1]; [8],1% and 2%
same,Population Mitotic Cells (%),[1]; [8],16% and 30%
same,Population Normal (%),[1]; [8],97% and 96%
same,Population Pyknosed Nuclei (%),[1]; [8],9% and 5%
same,Population Tubulin-Different-Phenotype (%),[1]; [8],2% and 7%
same,Total Cell Count,[1]; [8],409 and 267
same,Population Apoptotic (%),[1]; [9],100% and 88%
same,Population Fragmented Nuclei (%),[1]; [9],19% and 11%
same,Population Healthy Nuclei (%),[1]; [9],71% and 78%
same,Population Hoechst High Intensity Objects (%),[1]; [9],1%
same,Population Membrane Permeable-Phenotype (%),[1]; [9],5% and 2%
same,Population Mitochondria Different-Phenotype (%),[1]; [9],3%
same,Population Mitotic Cells (%),[1]; [9],0% and 12%
same,Population Normal (%),[1]; [9],98%
same,Population Pyknosed Nuclei (%),[1]; [9],8% and 10%
same,Population Tubulin-Different-Phenotype (%),[1]; [9],6% and 1%
same,Total Cell Count,[1]; [9],420 and 254
same,Population Apoptotic (%),[2]; [4],47% and 37%
same,Population Fragmented Nuclei (%),[2]; [4],15% and 28%
same,Population Healthy Nuclei (%),[2]; [4],68% and 45%
same,Population Hoechst High Intensity Objects (%),[2]; [4],2% and 5%
same,Population Membrane Permeable-Phenotype (%),[2]; [4],1% and 11%
same,Population Mitochondria Different-Phenotype (%),[2]; [4],10% and 11%
same,Population Mitotic Cells (%),[2]; [4],52% and 62%
same,Population Normal (%),[2]; [4],97% and 94%
same,Population Pyknosed Nuclei (%),[2]; [4],15% and 26%
same,Population Tubulin-Different-Phenotype (%),[2]; [4],25% and 66%
same,Total Cell Count,[2]; [4],135 and 97
same,Population Apoptotic (%),[2]; [5],48% and 36%
same,Population Fragmented Nuclei (%),[2]; [5],16% and 40%
same,Population Healthy Nuclei (%),[2]; [5],67% and 36%
same,Population Hoechst High Intensity Objects (%),[2]; [5],2% and 7%
same,Population Membrane Permeable-Phenotype (%),[2]; [5],0% and 10%
same,Population Mitochondria Different-Phenotype (%),[2]; [5],6% and 12%
same,Population Mitotic Cells (%),[2]; [5],51% and 64%
same,Population Normal (%),[2]; [5],97% and 92%
same,Population Pyknosed Nuclei (%),[2]; [5],15% and 22%
same,Population Tubulin-Different-Phenotype (%),[2]; [5],44% and 67%
same,Total Cell Count,[2]; [5],216 and 118
same,Population Apoptotic (%),[2]; [6],75% and 47%
same,Population Fragmented Nuclei (%),[2]; [6],17% and 36%
same,Population Healthy Nuclei (%),[2]; [6],65% and 44%
same,Population Hoechst High Intensity Objects (%),[2]; [6],2%
same,Population Membrane Permeable-Phenotype (%),[2]; [6],1% and 8%
same,Population Mitochondria Different-Phenotype (%),[2]; [6],3% and 8%
same,Population Mitotic Cells (%),[2]; [6],25% and 52%
same,Population Normal (%),[2]; [6],97%
same,Population Pyknosed Nuclei (%),[2]; [6],16% and 18%
same,Population Tubulin-Different-Phenotype (%),[2]; [6],19% and 50%
same,Total Cell Count,[2]; [6],145 and 106
same,Population Apoptotic (%),[2]; [7],41% and 29%
same,Population Fragmented Nuclei (%),[2]; [7],12% and 33%
same,Population Healthy Nuclei (%),[2]; [7],70% and 43%
same,Population Hoechst High Intensity Objects (%),[2]; [7],2%
same,Population Membrane Permeable-Phenotype (%),[2]; [7],1% and 4%
same,Population Mitochondria Different-Phenotype (%),[2]; [7],6%
same,Population Mitotic Cells (%),[2]; [7],58% and 70%
same,Population Normal (%),[2]; [7],97%
same,Population Pyknosed Nuclei (%),[2]; [7],17% and 23%
same,Population Tubulin-Different-Phenotype (%),[2]; [7],41% and 64%
same,Total Cell Count,[2]; [7],213 and 107
same,Population Apoptotic (%),[2]; [8],70% and 50%
same,Population Fragmented Nuclei (%),[2]; [8],22% and 36%
same,Population Healthy Nuclei (%),[2]; [8],62% and 49%
same,Population Hoechst High Intensity Objects (%),[2]; [8],2% and 3%
same,Population Membrane Permeable-Phenotype (%),[2]; [8],0% and 2%
same,Population Mitochondria Different-Phenotype (%),[2]; [8],2% and 6%
same,Population Mitotic Cells (%),[2]; [8],30% and 50%
same,Population Normal (%),[2]; [8],97% and 96%
same,Population Pyknosed Nuclei (%),[2]; [8],15% and 14%
same,Population Tubulin-Different-Phenotype (%),[2]; [8],20% and 54%
same,Total Cell Count,[2]; [8],137 and 101
same,Population Apoptotic (%),[2]; [9],40% and 66%
same,Population Fragmented Nuclei (%),[2]; [9],26% and 50%
same,Population Healthy Nuclei (%),[2]; [9],58% and 39%
same,Population Hoechst High Intensity Objects (%),[2]; [9],3%
same,Population Membrane Permeable-Phenotype (%),[2]; [9],0% and 9%
same,Population Mitochondria Different-Phenotype (%),[2]; [9],0% and 9%
same,Population Mitotic Cells (%),[2]; [9],59% and 33%
same,Population Normal (%),[2]; [9],96%
same,Population Pyknosed Nuclei (%),[2]; [9],14% and 10%
same,Population Tubulin-Different-Phenotype (%),[2]; [9],31% and 60%
same,Total Cell Count,[2]; [9],227 and 114
same,Population Apoptotic (%),[3]; [4],40% and 34%
same,Population Fragmented Nuclei (%),[3]; [4],8% and 5%
same,Population Healthy Nuclei (%),[3]; [4],79% and 84%
same,Population Hoechst High Intensity Objects (%),[3]; [4],6%
same,Population Membrane Permeable-Phenotype (%),[3]; [4],0%
same,Population Mitochondria Different-Phenotype (%),[3]; [4],35% and 48%
same,Population Mitotic Cells (%),[3]; [4],60% and 65%
same,Population Normal (%),[3]; [4],93%
same,Population Pyknosed Nuclei (%),[3]; [4],11% and 10%
same,Population Tubulin-Different-Phenotype (%),[3]; [4],21% and 16%
same,Total Cell Count,[3]; [4],383 and 354
same,Population Apoptotic (%),[3]; [5],23% and 36%
same,Population Fragmented Nuclei (%),[3]; [5],7% and 6%
same,Population Healthy Nuclei (%),[3]; [5],82% and 81%
same,Population Hoechst High Intensity Objects (%),[3]; [5],7% and 10%
same,Population Membrane Permeable-Phenotype (%),[3]; [5],0%
same,Population Mitochondria Different-Phenotype (%),[3]; [5],46% and 63%
same,Population Mitotic Cells (%),[3]; [5],76% and 63%
same,Population Normal (%),[3]; [5],92% and 89%
same,Population Pyknosed Nuclei (%),[3]; [5],9% and 12%
same,Population Tubulin-Different-Phenotype (%),[3]; [5],30% and 20%
same,Total Cell Count,[3]; [5],416 and 296
same,Population Apoptotic (%),[3]; [6],20% and 36%
same,Population Fragmented Nuclei (%),[3]; [6],9%
same,Population Healthy Nuclei (%),[3]; [6],79% and 82%
same,Population Hoechst High Intensity Objects (%),[3]; [6],4%
same,Population Membrane Permeable-Phenotype (%),[3]; [6],1%
same,Population Mitochondria Different-Phenotype (%),[3]; [6],16% and 24%
same,Population Mitotic Cells (%),[3]; [6],79% and 63%
same,Population Normal (%),[3]; [6],95%
same,Population Pyknosed Nuclei (%),[3]; [6],11% and 8%
same,Population Tubulin-Different-Phenotype (%),[3]; [6],12% and 8%
same,Total Cell Count,[3]; [6],488 and 480
same,Population Apoptotic (%),[3]; [7],44% and 34%
same,Population Fragmented Nuclei (%),[3]; [7],13% and 9%
same,Population Healthy Nuclei (%),[3]; [7],75% and 79%
same,Population Hoechst High Intensity Objects (%),[3]; [7],6% and 9%
same,Population Membrane Permeable-Phenotype (%),[3]; [7],0%
same,Population Mitochondria Different-Phenotype (%),[3]; [7],32% and 50%
same,Population Mitotic Cells (%),[3]; [7],55% and 65%
same,Population Normal (%),[3]; [7],93% and 90%
same,Population Pyknosed Nuclei (%),[3]; [7],11%
same,Population Tubulin-Different-Phenotype (%),[3]; [7],19% and 17%
same,Total Cell Count,[3]; [7],577 and 378
same,Population Apoptotic (%),[3]; [8],23% and 14%
same,Population Fragmented Nuclei (%),[3]; [8],13%
same,Population Healthy Nuclei (%),[3]; [8],78% and 80%
same,Population Hoechst High Intensity Objects (%),[3]; [8],1% and 2%
same,Population Membrane Permeable-Phenotype (%),[3]; [8],1% and 0%
same,Population Mitochondria Different-Phenotype (%),[3]; [8],12% and 14%
same,Population Mitotic Cells (%),[3]; [8],76% and 85%
same,Population Normal (%),[3]; [8],98% and 97%
same,Population Pyknosed Nuclei (%),[3]; [8],7% and 6%
same,Population Tubulin-Different-Phenotype (%),[3]; [8],12% and 9%
same,Total Cell Count,[3]; [8],745 and 804
same,Population Apoptotic (%),[3]; [9],16% and 27%
same,Population Fragmented Nuclei (%),[3]; [9],17% and 13%
same,Population Healthy Nuclei (%),[3]; [9],75% and 81%
same,Population Hoechst High Intensity Objects (%),[3]; [9],3%
same,Population Membrane Permeable-Phenotype (%),[3]; [9],0% and 1%
same,Population Mitochondria Different-Phenotype (%),[3]; [9],25% and 24%
same,Population Mitotic Cells (%),[3]; [9],83% and 72%
same,Population Normal (%),[3]; [9],96%
same,Population Pyknosed Nuclei (%),[3]; [9],6% and 4%
same,Population Tubulin-Different-Phenotype (%),[3]; [9],14% and 11%
same,Total Cell Count,[3]; [9],861 and 645
